From ChEMBL document CHEMBL1123167, “Synthesis and evaluation of phenyl- and benzoylpiperazines as potential serotonergic agents” (J Med Chem, 1986)
pKi: −log10 of the molar value. Active and inactive are the calls of the source. No cut-off for these calls is given here.

What was measured:
[1] = system: Rattus norvegicus; test: Stimulus generalization in TFMPP-trained rats at dosage 10 mg/kg. Number of animals responding/number of animals are 5/5; assay type: functional
[2] = system: Rattus norvegicus; test: Stimulus generalization in TFMPP-trained rats at dosage 5.0 mg/kg. Number of animals responding/number of animals are 4/4; assay type: functional
[3] = Displacement of […] from 5-hydroxytryptamine 1 receptor of rat cortex
[4] = target: Serotonin 2 (5-HT2) receptor (Rattus norvegicus, UniProt P30994+P08909+P14842); test: Displacement of [3H]ketanserin from 5-hydroxytryptamine 2 receptor of rat cortex
Procedure, shortened: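 Rat tissue homogenate (4 mg wet weight per assay) in 50 mM Tris, 5 mM MgCl2, 0.5 mM EDTA, pH 7.4 at 37 °C, competed against 0.4 nM [3H]ketanserin. Bound ligand was collected on glass fiber filters and counted by liquid scintillation. Assays were run in triplicate. IC50 came from a 23-point curve by nonlinear least-squares fitting, and Ki = IC50/(1 + [D]/KD).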

[5] = system: Rattus norvegicus; test: Stimulus generalization in TFMPP-trained rats at dosage 0.3 mg/kg. Number of animals responding/number of animals are 3/3; assay type: functional
[6] = system: Rattus norvegicus; test: Stimulus generalization in TFMPP-trained rats at dosage 2.0 mg/kg. Number of animals responding/number of animals are 4/4; assay type: functional
[7] = system: Rattus norvegicus; test: Stimulus generalization in DOM-trained rats at dosage 0.1 mg/kg. Number of animals responding/number of animals are 3/3; assay type: functional
[8] = system: Rattus norvegicus; test: Stimulus generalization in DOM-trained rats at dosage 1.0 mg/kg. Number of animals responding/number of animals are 0/3; D=Disruption of behavior; assay type: functional, organism-based; parameters: dose 1 mg/kg
[9] = system: Rattus norvegicus; test: Stimulus generalization in TFMPP-trained rats at dosage 0.4 mg/kg. Number of animals responding/number of animals are 3/4; assay type: functional
[10] = system: Rattus norvegicus; test: Stimulus generalization in DOM-trained rats at dosage 0.5 mg/kg. Number of animals responding/number of animals are 2/3; assay type: functional
[11] = system: Rattus norvegicus; test: Stimulus generalization in TFMPP-trained rats at dosage 0.1 mg/kg. Number of animals responding/number of animals are 4/5; assay type: functional
[12] = system: Rattus norvegicus; test: Stimulus generalization in TFMPP-trained rats at dosage 1.0 mg/kg. Number of animals responding/number of animals are 5/5; assay type: functional
[13] = system: Rattus norvegicus; test: Stimulus generalization in TFMPP-trained rats at dosage 0.05 mg/kg. Number of animals responding/number of animals are 4/4; assay type: functional
[14] = system: Rattus norvegicus; test: Stimulus generalization in TFMPP-trained rats at dosage 1.2 mg/kg. Number of animals responding/number of animals are 5/5; assay type: functional
[15] = system: Rattus norvegicus; test: Stimulus generalization in TFMPP-trained rats at dosage 0.1 mg/kg. Number of animals responding/number of animals are 4/4; assay type: functional
[16] = system: Rattus norvegicus; test: Stimulus generalization in TFMPP-trained rats at dosage 0.15 mg/kg. Number of animals responding/number of animals are 3/3; assay type: functional
[17] = system: Rattus norvegicus; test: Stimulus generalization in TFMPP-trained rats at dosage 0.35 mg/kg. Number of animals responding/number of animals are 4/4; assay type: functional
[18] = system: Rattus norvegicus; test: Compound was evaluated for ED50 in TFMPP-trained rats at dosage 0.50 mg/kg. Number of animals responding/number of animals are 4/4; assay type: functional
[19] = system: Rattus norvegicus; test: Stimulus generalization in TFMPP-trained rats at dosage 0.50 mg/kg. Number of animals responding/number of animals are 5/5; assay type: functional; conditions: dose 0.5 mg/kg
[20] = system: Rattus norvegicus; test: Stimulus generalization in TFMPP-trained rats at dosage 0.30 mg/kg. Number of animals responding/number of animals are 4/4; assay type: functional; conditions: dose 0.3 mg/kg
[21] = system: Rattus norvegicus; test: Stimulus generalization in TFMPP-trained rats at dosage 0.20 mg/kg. Number of animals responding/number of animals are 4/4; assay type: functional; conditions: dose 0.2 mg/kg
[22] = system: Rattus norvegicus; test: Stimulus generalization in DOM-trained rats at dosage 8.0 mg/kg. Number of animals responding/number of animals are 3/3; assay type: functional
[23] = system: Rattus norvegicus; test: Stimulus generalization in DOM-trained rats at dosage 5.0 mg/kg. Number of animals responding/number of animals are 3/3; assay type: functional
[24] = system: Rattus norvegicus; test: Stimulus generalization in DOM-trained rats at dosage 1.0 mg/kg. Number of animals responding/number of animals are 3/3; assay type: functional
[25] = system: Rattus norvegicus; test: Stimulus generalization in DOM-trained rats at dosage 9.0 mg/kg. Number of animals responding/number of animals are 3/3; assay type: functional
[26] = system: Rattus norvegicus; test: Compound was evaluated for ED50 in DOM-trained rats at dosage 9.0 mg/kg. Number of animals responding/number of animals are 3/3; assay type: functional
[27] = system: Rattus norvegicus; test: Stimulus generalization in DOM-trained rats at dosage 3.0 mg/kg. Number of animals responding/number of animals are 3/3; assay type: functional
[28] = system: Rattus norvegicus; test: Stimulus generalization in DOM-trained rats at dosage 18 mg/kg. Number of animals responding/number of animals are 0/4; D=Disruption of behavior; assay type: functional, organism-based; parameters: dose 18 mg/kg
[29] = system: Rattus norvegicus; test: Stimulus generalization in DOM-trained rats at dosage 6.0 mg/kg. Number of animals responding/number of animals are 5/5; assay type: functional
[30] = system: Rattus norvegicus; test: Stimulus generalization in DOM-trained rats at dosage 14.0 mg/kg. Number of animals responding/number of animals are 1/5; D=Disruption of behavior; assay type: functional, organism-based; parameters: dose 14 mg/kg
[31] = system: Rattus norvegicus; test: Stimulus generalization in DOM-trained rats at dosage 13.5 mg/kg. Number of animals responding/number of animals are 3/4; assay type: functional
[32] = system: Rattus norvegicus; test: Stimulus generalization in TFMPP-trained rats at dosage 1.2 mg/kg. Number of animals responding/number of animals are 4/4; assay type: functional
[33] = system: Rattus norvegicus; test: Stimulus generalization in DOM-trained rats at dosage 12 mg/kg. Number of animals responding/number of animals are 4/4; assay type: functional
[34] = system: Rattus norvegicus; test: Stimulus generalization in TFMPP-trained rats at dosage 15 mg/kg. Number of animals responding/number of animals are 3/3; assay type: functional
[35] = system: Rattus norvegicus; test: Stimulus generalization in TFMPP-trained rats at dosage 3.0 mg/kg. Number of animals responding/number of animals are 4/4; assay type: functional
[36] = system: Rattus norvegicus; test: Stimulus generalization in DOM-trained rats at dosage 15 mg/kg. Number of animals responding/number of animals are 1/4; D=Disruption of behavior; assay type: functional, organism-based; parameters: dose 15 mg/kg
[37] = system: Rattus norvegicus; test: Stimulus generalization in TFMPP-trained rats at dosage 6.0 mg/kg. Number of animals responding/number of animals are 4/4; assay type: functional
[38] = system: Rattus norvegicus; test: Stimulus generalization in TFMPP-trained rats at dosage 10 mg/kg. Number of animals responding/number of animals are 3/3; assay type: functional
[39] = system: Rattus norvegicus; test: Stimulus generalization in TFMPP-trained rats at dosage 12.0 mg/kg. Number of animals responding/number of animals are 2/3; assay type: functional
[40] = system: Rattus norvegicus; test: Stimulus generalization in TFMPP-trained rats at dosage 1.5 mg/kg. Number of animals responding/number of animals are 3/3; assay type: functional
[41] = system: Rattus norvegicus; test: Stimulus generalization in TFMPP-trained rats at dosage 12.5 mg/kg. Number of animals responding/number of animals are 0/3; Disruption of Behavior; assay type: functional, organism-based; parameters: dose 12.5 mg/kg
[42] = system: Rattus norvegicus; test: Stimulus generalization in DOM-trained rats at dosage 6.0 mg/kg. Number of animals responding/number of animals are 4/4; assay type: functional
[43] = system: Rattus norvegicus; test: Compound was evaluated for Effective Dose DOM-trained rats at dosage 12.0 mg/kg. Number of animals responding/number of animals are 5/5; assay type: functional
[44] = system: Rattus norvegicus; test: Stimulus generalization in DOM-trained rats at dosage 12.0 mg/kg. Number of animals responding/number of animals are 5/5; assay type: functional
[45] = system: Rattus norvegicus; test: Stimulus generalization in DOM-trained rats at dosage 4.0 mg/kg. Number of animals responding/number of animals are 5/5; assay type: functional
[46] = system: Rattus norvegicus; test: Stimulus generalization in TFMPP-trained rats at dosage 5.0 mg/kg. Number of animals responding/number of animals are 3/3; assay type: functional
[47] = system: Rattus norvegicus; test: Stimulus generalization in DOM-trained rats at dosage 8.0 mg/kg. Number of animals responding/number of animals are 5/5; assay type: functional
[48] = system: Rattus norvegicus; test: Stimulus generalization in TFMPP-trained rats at dosage 8.0 mg/kg. Number of animals responding/number of animals are 3/3; assay type: functional

What does the source list for `Oc1ccccc1N1CCNCC1`?
Response [1]: 24%; Response [2]: 22%; pKi [3]: 6.82; Ki [4]: 17.2 µM; Response [5]: 17%; Response [6]: 12%

For `COc1ccccc1N1CCNCC1`, which Response [7] is on record?
The Response was 12%.

And the Response [8]?
Its Response is “inactive”.

What about the pKi [3] of the same compound?
Its pKi is 7.46.

What about the Response [9] of the same compound?
Its Response is 63%.

What about the Ki [4] of the same compound?
The Ki was 3.5 µM.

And the Response [10]?
Its Response is 20%.

And the Response [11]?
The Response was 33%.

And the Response [12]?
The Response was 81%.

What about the Response [13] of the same compound?
Its Response is 23%.

What about the Response [14] of the same compound?
The Response was 94%.

What does the source list for `FC(F)(F)c1cccc(N2CCNCC2)c1`?
Response [15]: 8%; Response [16]: 42%; pKi [3]: 7.70; Ki [4]: 0.16 µM; Response [17]: 90%; ED50 [18]: 0.17 mg/kg; Response [19]: 93%; Response [20]: 70%; Response [13]: 25%; Response [21]: 51%

With `COc1cc(N2CCNCC2)c(OC)cc1Br` as the compound, how does the Response [22] read?
Its Response is 72%.

And the pKi [3]?
The pKi was 6.09.

And the Response [23]?
Its Response is 46%.

What about the Response [24] of the same compound?
Its Response is 19%.

And the Ki [4]?
The Ki was 2.43 µM.

And the Response [25]?
The Response was 81%.

And the ED50 [26]?
Its ED50 is 4.08 mg/kg.

And the Response [27]?
The Response was 31%.

For `COc1ccc(OC)c(N2CCNCC2)c1`, which Response [28] is on record?
Its Response is “inactive”.

What about the Response [29] of the same compound?
Its Response is 10%.

What about the pKi [3] of the same compound?
The pKi was 5.99.

What about the Response [30] of the same compound?
The Response was “inactive”.

And the Response [31]?
The Response was 22%.

And the Ki [4]?
Its Ki is 8.43 µM.

And the Response [32]?
Its Response is 14%.

What about the Response [33] of the same compound?
The Response was 28%.

What about the Response [34] of the same compound?
Its Response is 14%.

What about the Response [35] of the same compound?
Its Response is 6%.

What about the Response [36] of the same compound?
Its Response is “inactive”.

What about the Response [37] of the same compound?
Its Response is 14%.

What about the Response [38] of the same compound?
Its Response is 19%.

What does the source list for `COc1ccc(OC)c(C(=O)N2CCNCC2)c1`?
pKi [3]: < 4.00; Ki [4]: > 100 µM

With `O=C(c1cccc(Cl)c1)N1CCNCC1` as the compound, how does the pKi [3] read?
Its pKi is 4.77.

What about the Ki [4] of the same compound?
Its Ki is 55.6 µM.

Which results are given for `Cc1cccc(C(=O)N2CCNCC2)c1`?
pKi [3]: 4.68; Ki [4]: 49 µM

For `COc1cc(N2CCNCC2)c(OC)cc1C`, which Response [39] is on record?
The Response was 30%.

And the Response [40]?
The Response was 11%.

And the Response [41]?
Its Response is “Disrupted behaviour”.

And the Response [42]?
Its Response is 53%.

What about the pKi [3] of the same compound?
Its pKi is 6.17.

What about the Ki [4] of the same compound?
Its Ki is 4.71 µM.

And the ED50 [43]?
Its ED50 is 6.23 mg/kg.

What about the Response [44] of the same compound?
Its Response is 83%.

And the Response [45]?
The Response was 21%.

And the Response [46]?
Its Response is 11%.

And the Response [47]?
Its Response is 68%.

What about the Response [48] of the same compound?
The Response was 7%.

With `COc1ccc(N)c(C(=O)CCN)c1` as the compound, how does the pKi [3] read?
The pKi was 6.46.

What about the Ki [4] of the same compound?
The Ki was 8.48 µM.
